According to ChEMBL document CHEMBL4251683, “Improved Dose-Response Relationship of (+)-Discodermolide-Taxol Hybrid Congeners” (2018):
One block for each molecule: values may come before it. Calls of active or inactive are those of the source. No cut-off for these calls is given here.

How the values were obtained:
MDA-MB-468 [1] = assay: Induction of senescence in human MDA-MB-468 cells at EC80 concentration after 3 to 6 days by DAPI staining based flow cytometry; type: functional
In short: (§1)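 Compounds given at approximately EC80 (taken from the cell's own dose-response data) for 3 to 6 days depending on line. Floating and trypsinized adherent cells were pooled, washed 3–5 times in warm PBS, and stained with DAPI (1/10,000) in PBS with 4% FBS on ice. Flow cytometry counted 10 000 cells per gate: dead = DAPI+, senescent = SSC+ DAPI−. Duplicate experiments, mean ± SEM.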

Hs-578T [2] = assay: Induction of senescence in human Hs578T cells at EC80 concentration after 3 to 6 days by DAPI staining based flow cytometry; type: functional; in short: as §1
HEY [3] = assay: Induction of senescence in human HEY cells at EC80 concentration after 3 to 6 days by DAPI staining based flow cytometry; type: functional; in short: as §1
MDA-MB-468 [4] = assay: Induction of cell death in human MDA-MB-468 cells at EC80 concentration after 3 to 6 days by DAPI staining based flow cytometry; type: functional; in short: as §1
Bos taurus = species on record: Bos taurus; assay: Induction of bovine brain tubulin alpha polymerization assessed as alpha tubulin expression by measuring pellet/supernatant and pellet fraction level at 3 uM after 1 hr by immunoblot method (reference value: 10.4%)
In short: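 Purified bovine brain tubulin incubated 30 min at 37 °C with 3 μM compound in MEM–glycerol buffer, 2 mM GTP, pH 6.9. Spun at 120000g, 37 °C, 1 h. Supernatant and SDS-solubilized pellet run on SDS-PAGE, α-tubulin quantified by Western blot, % polymerized calculated as P/(S + P).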

HEY [5] = assay: Induction of senescence in human HEY cells assessed as increase in IL-8 mRNA expression level at EC80 concentration after 6 days by qRT-PCR analysis; type: functional, cell-based
In short: (§2)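 Cells treated 6 days at EC80 doses (derived from dose-response data) and analysed for SASP transcripts by qRT-PCR. Expression was normalised to cyclophilin B and expressed relative to vehicle-treated asynchronous cells. Bars are mean ± SEM (n = 2).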

BT-549 [6] = assay: Induction of senescence in human BT549 cells at EC80 concentration after 3 to 6 days by DAPI staining based flow cytometry; type: functional; in short: as §1
HEY [7] = assay: Induction of senescence in human HEY cells assessed as increase in PAI1 mRNA expression level at EC80 concentration after 6 days by qRT-PCR analysis; type: functional, cell-based; in short: as §2
Hs-578T [8] = assay: Induction of cell death in human Hs578T cells at EC80 concentration after 3 to 6 days by DAPI staining based flow cytometry; type: functional; in short: as §1
BT-549 [9] = assay: Induction of cell death in human BT549 cells at EC80 concentration after 3 to 6 days by DAPI staining based flow cytometry; type: functional; in short: as §1
HEY [10] = assay: Induction of senescence in human HEY cells assessed as increase in CXCL1 mRNA expression level at EC80 concentration after 6 days by qRT-PCR analysis; type: functional, cell-based; in short: as §2
MDA-MB-468 [11] = assay: Induction of senescence in human MDA-MB-468 cells assessed as increase in IL-8 mRNA expression level at EC80 concentration after 6 days by qRT-PCR analysis; type: functional, cell-based; in short: as §2
MDA-MB-468 [12] = assay: Antiproliferative activity against human MDA-MB-468 cells after 3 to 7 days by SRB assay; type: functional, cell-based
In short: (§3)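 Sulforhodamine B total-protein read-out on adherent cells maintained in RPMI with 10% FBS. Seeding was 900–4000 cells per well depending on line, with 24 h allowed for attachment. Six replicate wells per concentration, exposure for three cell doublings (3 to 7 days); DMSO final below 0.01%. Logistic sigmoidal fit by nonlinear least squares gave EC50, EMax and AUC; experiments repeated at least three times.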

MDA-MB-468 [13] = assay: Induction of senescence in human MDA-MB-468 cells assessed as increase in CXCL1 mRNA expression level at EC80 concentration after 6 days by qRT-PCR analysis; type: functional, cell-based; in short: as §2
Hs-578T [14] = assay: Antiproliferative activity against human Hs578T cells after 3 to 7 days by SRB assay; type: functional, cell-based; in short: as §3
HCC1143 = assay: Antiproliferative activity against human HCC1143 cells after 3 to 7 days by SRB assay; type: functional, cell-based; in short: as §3
A549 = assay: Antiproliferative activity against human A549 cells after 3 to 7 days by SRB assay; type: functional, cell-based; in short: as §3
MDA-MB-157 = assay: Antiproliferative activity against human MDA-MB-157 cells after 3 to 7 days by SRB assay; type: functional, cell-based; in short: as §3
BT-20 = assay: Antiproliferative activity against human BT20 cells after 3 to 7 days by SRB assay; type: functional, cell-based; in short: as §3
MDA-MB-468 [15] = assay: Induction of senescence in human MDA-MB-468 cells assessed as increase in PAI1 mRNA expression level at EC80 concentration after 6 days by qRT-PCR analysis; type: functional, cell-based; in short: as §2
HEY [16] = assay: Antiproliferative activity against human HEY cells after 3 to 7 days by SRB assay; type: functional, cell-based; in short: as §3
MCF7 = assay: Antiproliferative activity against human MCF7 cells after 3 to 7 days by SRB assay; type: functional, cell-based; in short: as §3
BT-549 [17] = assay: Antiproliferative activity against human BT549 cells after 3 to 7 days by SRB assay; type: functional, cell-based; in short: as §3

Activity (Bos taurus): 56.1%
SMILES: C=C/C=C\[C@H](C)[C@H](OC(=O)NCCCNC(=O)c1ccc(C2(C(F)(F)F)N=N2)cc1)[C@@H](C)[C@H](O)[C@@H](C)C/C(C)=C\[C@H](C)[C@@H](O)[C@@H](C)/C=C\[C@@H](O)C[C@@H]1OC(=O)[C@H](C)[C@@H](O)[C@H]1C
Activity (MDA-MB-468 [11]): Active
Activity (MDA-MB-468 [12]): Active
Activity (MDA-MB-468 [1]): <10%
Activity (Hs-578T [2]): 15 - 18%
Activity (MDA-MB-468 [13]): Active
Activity (Hs-578T [14]): Active
Activity (HEY [3]): 10 - 15%
Activity (MDA-MB-468 [4]): Active
Activity (HCC1143): Active
Activity (A549): Active
Activity (MDA-MB-157): Active
Activity (HEY [5]): Active
Activity (BT-549 [6]): <10%
Activity (BT-20): Active
Activity (MDA-MB-468 [15]): Active
Activity (HEY [7]): Active
Activity (HEY [16]): Active
Activity (Hs-578T [8]): inactive
Activity (MCF7): Active
Activity (BT-549 [17]): Active
Activity (BT-549 [9]): Active
Activity (HEY [10]): Active

Activity (Bos taurus): 54.6%
SMILES: C=C/C=C\[C@H](C)[C@H](OC(=O)NCCNC(=O)c1ccc(N=[N+]=[N-])cc1)[C@@H](C)[C@H](O)[C@@H](C)C/C(C)=C\[C@H](C)[C@@H](O)[C@@H](C)/C=C\[C@@H](O)C[C@@H]1OC(=O)[C@H](C)[C@@H](O)[C@H]1C
Activity (MDA-MB-468 [1]): <10%
Activity (Hs-578T [2]): 15 - 18%
Activity (HEY [3]): 10 - 15%
Activity (MDA-MB-468 [4]): Active
Activity (HEY [5]): Active
Activity (BT-549 [6]): <10%
Activity (HEY [7]): Active
Activity (Hs-578T [8]): inactive
Activity (BT-549 [9]): Active
Activity (HEY [10]): Active

Activity (Bos taurus): 15.8%
SMILES: CC(=O)O[C@H]1C(=O)[C@@]2(C)[C@H]([C@H](OC(=O)c3ccccc3)[C@]3(O)C[C@H](OC(=O)[C@H](O)[C@@H](NC(=O)c4ccccc4)c4ccccc4)C(C)=C1C3(C)C)[C@]1(OC(C)=O)CO[C@@H]1C[C@@H]2O [PACLITAXEL]
Activity (MDA-MB-468 [12]): Active
Activity (Hs-578T [2]): 15 - 18%
Activity (Hs-578T [14]): Active
Activity (HEY [3]): 10 - 15%
Activity (HCC1143): Active
Activity (A549): Active
Activity (MDA-MB-157): Active
Activity (BT-20): Active
Activity (HEY [16]): Active
Activity (MCF7): Active
Activity (BT-549 [17]): Active

The remaining lines, values behind:

SMILES: C=C/C=C\[C@H](C)[C@H](OC(=O)NCCCCNC(=O)c1ccc(N=[N+]=[N-])cc1)[C@@H](C)[C@H](O)[C@@H](C)C/C(C)=C\[C@H](C)[C@@H](O)[C@@H](C)/C=C\[C@@H](O)C[C@@H]1OC(=O)[C@H](C)[C@@H](O)[C@H]1C
Activity (MDA-MB-468 [1]): <10%
Activity (Hs-578T [2]): 15 - 18%
Activity (HEY [3]): 10 - 15%
Activity (MDA-MB-468 [4]): Active
Activity (Bos taurus): 52.2%
Activity (HEY [5]): Active
Activity (BT-549 [6]): <10%
Activity (HEY [7]): Active
Activity (Hs-578T [8]): inactive
Activity (BT-549 [9]): Active
Activity (HEY [10]): Active

SMILES: C=C/C=C\[C@H](C)[C@H](OC(=O)NCCCNC(=O)c1cccc(N=[N+]=[N-])c1)[C@@H](C)[C@H](O)[C@@H](C)C/C(C)=C\[C@H](C)[C@@H](O)[C@@H](C)/C=C\[C@@H](O)C[C@@H]1OC(=O)[C@H](C)[C@@H](O)[C@H]1C
Activity (MDA-MB-468 [11]): Active
Activity (MDA-MB-468 [12]): Active
Activity (MDA-MB-468 [1]): <10%
Activity (Hs-578T [2]): 15 - 18%
Activity (MDA-MB-468 [13]): Active
Activity (Hs-578T [14]): Active
Activity (HEY [3]): 10 - 15%
Activity (MDA-MB-468 [4]): Active
Activity (HCC1143): Active
Activity (A549): Active
Activity (Bos taurus): 60%
Activity (MDA-MB-157): Active
Activity (HEY [5]): Active
Activity (BT-549 [6]): <10%
Activity (BT-20): Active
Activity (MDA-MB-468 [15]): Active
Activity (HEY [7]): Active
Activity (HEY [16]): Active
Activity (Hs-578T [8]): inactive
Activity (MCF7): Active
Activity (BT-549 [17]): Active
Activity (BT-549 [9]): Active
Activity (HEY [10]): Active

SMILES: C=C/C=C\[C@H](C)[C@H](OC(N)=O)[C@@H](C)[C@H](O)[C@@H](C)C/C(C)=C\[C@H](C)[C@@H](O)[C@@H](C)/C=C\[C@@H](O)C[C@@H]1OC(=O)[C@H](C)[C@@H](O)[C@H]1C [DISERMOLIDE]
Activity (MDA-MB-468 [11]): Active
Activity (MDA-MB-468 [12]): Active
Activity (Hs-578T [2]): 15 - 18%
Activity (MDA-MB-468 [13]): Active
Activity (Hs-578T [14]): Active
Activity (HEY [3]): 10 - 15%
Activity (HCC1143): Active
Activity (A549): Active
Activity (Bos taurus): 59.3%
Activity (MDA-MB-157): Active
Activity (BT-20): Active
Activity (MDA-MB-468 [15]): Active
Activity (HEY [16]): Active
Activity (Hs-578T [8]): inactive
Activity (MCF7): Active
Activity (BT-549 [17]): Active

SMILES: C=C/C=C\[C@H](C)[C@H](OC(=O)NCCCNC(=O)c1ccc(N=[N+]=[N-])cc1)[C@@H](C)[C@H](O)[C@@H](C)C/C(C)=C\[C@H](C)[C@@H](O)[C@@H](C)/C=C\[C@@H](O)C[C@@H]1OC(=O)[C@H](C)[C@@H](O)[C@H]1C
Activity (MDA-MB-468 [11]): Active
Activity (MDA-MB-468 [12]): Active
Activity (MDA-MB-468 [1]): <10%
Activity (Hs-578T [2]): 15 - 18%
Activity (MDA-MB-468 [13]): Active
Activity (Hs-578T [14]): Active
Activity (HEY [3]): 10 - 15%
Activity (MDA-MB-468 [4]): Active
Activity (HCC1143): Active
Activity (A549): Active
Activity (Bos taurus): 64.2%
Activity (MDA-MB-157): Active
Activity (HEY [5]): Active
Activity (BT-549 [6]): <10%
Activity (BT-20): Active
Activity (MDA-MB-468 [15]): Active
Activity (HEY [7]): Active
Activity (HEY [16]): Active
Activity (Hs-578T [8]): inactive
Activity (MCF7): Active
Activity (BT-549 [17]): Active
Activity (BT-549 [9]): Active
Activity (HEY [10]): Active
